Assay results: ChEMBL document CHEMBL4732243, “Design, synthesis, and structure activity relationship analysis of new betulinic acid derivatives as potent HIV inhibitors” (Eur J Med Chem, 2021)

Key:
[1] = tested on: MT4; assay: Cytotoxicity against human MT4 cells assessed as reduction in cell viability incubated for 2 days by CytoTox-Glo cytotoxicity assay; assay type: cell-based; settings: mt4, 48 h, time 2 day
Procedure, shortened: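 Mock-infected MT-4 cells cultured 2 days with a range of compound concentrations. Viability measured by CytoTox-Glo, following the kit protocol, as percent viable cells. CC50 is the concentration giving a 50% reduction in cell viability.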

[2] = tested on: Human immunodeficiency virus 1; assay: Potency index, ratio of IC50 for bevirimat to IC50 for test compound for antiviral activity against HIV-1 NL4-3 infected in human MT4 cells assessed as reduction in p24 gag protein incubated for 4 days by ELISA; assay type: functional; settings: time 4 day
Procedure, shortened: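 MT-4 cells infected with HIV-1 NL4-3 at MOI 0.01 and cultured with the test compounds. Bevirimat was run in parallel as the reference control. Supernatant p24 was measured on day 4 post-infection by antigen-capture ELISA. IC50 is the concentration that inhibits NL4-3 replication by 50%. The index is the bevirimat IC50 divided by the test-compound IC50.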

[3] = tested on: Human immunodeficiency virus 1; assay: Antiviral activity against HIV-1 NL4-3 infected in human MT4 cells assessed as reduction in p24 gag protein incubated for 4 days by ELISA; assay type: functional, organism-based; settings: Human immunodeficiency virus 1, NL4-3, MT4, 96 h
Procedure, shortened: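 MT-4 cells infected with HIV-1 NL4-3 at MOI 0.01, serial compound concentrations, in 96-well format. Supernatant p24 antigen measured by capture ELISA on day 4 post-infection. IC50 is the concentration that inhibits NL4-3 replication by 50%. Bevirimat run in parallel as the reference.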

Compound	CC50 [1] [nM]	Ratio IC50 [2]	IC50 ([3]; read-out: IC50) [nM]	IC50 ([3]; read-out: pIC50 (converted)) [nM]
C=C(C)[C@@H]1CC[C@]2(C(=O)N3CCN(C(=O)/C=C/c4ccc(O)c(O)c4)CC3)CC[C@]3(C)[C@H](CC[C@@H]4[C@@]5(C)CC[C@H](OC(=O)CC(C)(C)C(=O)O)C(C)(C)[C@@H]5CC[C@]43C)[C@@H]12	> 2000	2	–	–
C=C(C)[C@@H]1CC[C@]2(C(=O)N3CCN(C(=O)/C=C/c4ccc5c(c4)OCO5)CC3)CC[C@]3(C)[C@H](CC[C@@H]4[C@@]5(C)CC[C@H](OC(=O)CC(C)(C)C(=O)O)C(C)(C)[C@@H]5CC[C@]43C)[C@@H]12	> 2000	2	–	–
C=C(C)[C@@H]1CC[C@]2(C(=O)NCCCNC(=O)/C=C/c3ccc4c(c3)OCO4)CC[C@]3(C)[C@H](CC[C@@H]4[C@@]5(C)CC[C@H](OC(=O)CC(C)(C)C(=O)O)C(C)(C)[C@@H]5CC[C@]43C)[C@@H]12	> 2000	–	17	17
C=C(C)[C@@H]1CC[C@]2(C(=O)N3CCN(C(=O)CCc4ccc5c(c4)OCO5)CC3)CC[C@]3(C)[C@H](CC[C@@H]4[C@@]5(C)CC[C@H](OC(=O)CC(C)(C)C(=O)O)C(C)(C)[C@@H]5CC[C@]43C)[C@@H]12	> 2000	–	22	21.9
C=C(C)[C@@H]1CC[C@]2(C(=O)OCCCNc3nccs3)CC[C@]3(C)[C@H](CC[C@@H]4[C@@]5(C)CC[C@H](OC(=O)CC(C)(C)C(=O)O)C(C)(C)[C@@H]5CC[C@]43C)[C@@H]12	> 2000	–	39	38.9
C=C(C)[C@@H]1CC[C@]2(C(=O)N3CCN(C(=O)/C=C/c4csc5ccccc45)CC3)CC[C@]3(C)[C@H](CC[C@@H]4[C@@]5(C)CC[C@H](OC(=O)CC(C)(C)C(=O)O)C(C)(C)[C@@H]5CC[C@]43C)[C@@H]12	> 2000	–	180	182
C=C(C)[C@@H]1CC[C@]2(C(=O)N3CCN(C(=O)/C(C)=C/c4ccc5c(c4)OCO5)CC3)CC[C@]3(C)[C@H](CC[C@@H]4[C@@]5(C)CC[C@H](OC(=O)CC(C)(C)C(=O)O)C(C)(C)[C@@H]5CC[C@]43C)[C@@H]12	> 2000	–	57	57.5
C=C(C)[C@@H]1CC[C@]2(C(=O)N3CCN(C(=O)/C=C/c4ccc5c(c4)CCO5)CC3)CC[C@]3(C)[C@H](CC[C@@H]4[C@@]5(C)CC[C@H](OC(=O)CC(C)(C)C(=O)O)C(C)(C)[C@@H]5CC[C@]43C)[C@@H]12	> 2000	–	67	67.6
C=C(C)[C@@H]1CC[C@]2(C(=O)N3CCN(CCCCC(=O)N4CCN(c5cc(NCc6ccccc6)ncn5)CC4)CC3)CC[C@]3(C)[C@H](CC[C@@H]4[C@@]5(C)CC[C@H](OC(=O)CC(C)(C)C(=O)O)C(C)(C)[C@@H]5CC[C@]43C)[C@@H]12	> 2000	–	12	–
C=C(C)[C@@H]1CC[C@]2(C(=O)N3CCN(C(=O)/C=C/c4ccc(O)c(OCc5cccc(Cl)c5)c4)CC3)CC[C@]3(C)[C@H](CC[C@@H]4[C@@]5(C)CC[C@H](OC(=O)CC(C)(C)C(=O)O)C(C)(C)[C@@H]5CC[C@]43C)[C@@H]12	> 2000	–	190	–
C=C(C)[C@@H]1CC[C@]2(C(=O)N3CCN(C(=O)/C=C/c4ccc(OCOC)c(OCc5cccc(Cl)c5)c4)CC3)CC[C@]3(C)[C@H](CC[C@@H]4[C@@]5(C)CC[C@H](OC(=O)CC(C)(C)C(=O)O)C(C)(C)[C@@H]5CC[C@]43C)[C@@H]12	> 2000	–	460	–
C=C(C)[C@@H]1CC[C@]2(C(=O)N3CCN(C(=O)/C=C/c4ccc5c(c4)OCCO5)CC3)CC[C@]3(C)[C@H](CC[C@@H]4[C@@]5(C)CC[C@H](OC(=O)CC(C)(C)C(=O)O)C(C)(C)[C@@H]5CC[C@]43C)[C@@H]12	> 2000	–	50	50.1
C=C(C)[C@@H]1CC[C@]2(C(=O)OCCCOC(=O)/C=C/c3ccc(OC)cc3)CC[C@]3(C)[C@H](CC[C@@H]4[C@@]5(C)CC[C@H](OC(=O)CC(C)(C)C(=O)O)C(C)(C)[C@@H]5CC[C@]43C)[C@@H]12	> 2000	–	850	851
C=C(C)[C@@H]1CC[C@]2(C(=O)N3CCN(C(=O)c4cc5cc(OC)ccc5[nH]4)CC3)CC[C@]3(C)[C@H](CC[C@@H]4[C@@]5(C)CC[C@H](OC(=O)CC(C)(C)C(=O)O)C(C)(C)[C@@H]5CC[C@]43C)[C@@H]12	> 2000	–	53	52.5
C=C(C)[C@@H]1CC[C@]2(C(=O)N3CCN(C(=O)/C=C/c4cccs4)CC3)CC[C@]3(C)[C@H](CC[C@@H]4[C@@]5(C)CC[C@H](OC(=O)CC(C)(C)C(=O)O)C(C)(C)[C@@H]5CC[C@]43C)[C@@H]12	> 2000	–	32	32.4
C=C(C)[C@@H]1CC[C@]2(C(=O)N3CCN(C(=O)/C=C/c4ccc5occc5c4)CC3)CC[C@]3(C)[C@H](CC[C@@H]4[C@@]5(C)CC[C@H](OC(=O)CC(C)(C)C(=O)O)C(C)(C)[C@@H]5CC[C@]43C)[C@@H]12	> 2000	–	150	151
C=C(C)[C@@H]1CC[C@]2(C(=O)N3CCN(C(=O)/C=C/c4ccc5c(c4)OC(F)(F)O5)CC3)CC[C@]3(C)[C@H](CC[C@@H]4[C@@]5(C)CC[C@H](OC(=O)CC(C)(C)C(=O)O)C(C)(C)[C@@H]5CC[C@]43C)[C@@H]12	> 2000	–	590	589
C=C(C)[C@@H]1CC[C@]2(C(=O)N3CCN(C(=O)/C=C/c4ccc5[nH]ccc5c4)CC3)CC[C@]3(C)[C@H](CC[C@@H]4[C@@]5(C)CC[C@H](OC(=O)CC(C)(C)C(=O)O)C(C)(C)[C@@H]5CC[C@]43C)[C@@H]12	> 2000	–	50	50.1
C=C(C)[C@@H]1CC[C@]2(C(=O)N3CCN(C(=O)CC(C)(C)C(=O)O)CC3)CC[C@]3(C)[C@H](CC[C@@H]4[C@@]5(C)CC[C@H](ON6CCN(C(=O)CC(C)(C)C(=O)O)CC6)C(C)(C)[C@@H]5CC[C@]43C)[C@@H]12	> 2000	–	14	14.1
C=C(C)[C@@H]1CC[C@]2(C(=O)N3CCN(C(=O)CCC(=O)Nc4nccs4)CC3)CC[C@]3(C)[C@H](CC[C@@H]4[C@@]5(C)CC[C@H](OC(=O)CC(C)(C)C(=O)O)C(C)(C)[C@@H]5CC[C@]43C)[C@@H]12	> 2000	–	40	39.8
C=C(C)[C@@H]1CC[C@]2(C(=O)OCCCN3CCN(c4cc(NCc5ccccc5)ncn4)CC3)CC[C@]3(C)[C@H](CC[C@@H]4[C@@]5(C)CC[C@H](OC(=O)CC(C)(C)C(=O)O)C(C)(C)[C@@H]5CC[C@]43C)[C@@H]12	> 2000	–	430	–
C=C(C)[C@@H]1CC[C@]2(C(=O)N3CCN(C(=O)/C(=C/c4ccc5c(c4)OCO5)CC)CC3)CC[C@]3(C)[C@H](CC[C@@H]4[C@@]5(C)CC[C@H](OC(=O)CC(C)(C)C(=O)O)C(C)(C)[C@@H]5CC[C@]43C)[C@@H]12	> 2000	–	130	129
C=C(C)[C@@H]1CC[C@]2(C(=O)N3CCN(c4cc(NCc5ccccc5)ncn4)CC3)CC[C@]3(C)[C@H](CC[C@@H]4[C@@]5(C)CC[C@H](OC(=O)CC(C)(C)C(=O)O)C(C)(C)[C@@H]5CC[C@]43C)[C@@H]12	> 2000	–	37	–
C=C(C)[C@@H]1CC[C@]2(C(=O)N3CCN(C(=O)/C=C/c4cn(C)c5ccccc45)CC3)CC[C@]3(C)[C@H](CC[C@@H]4[C@@]5(C)CC[C@H](OC(=O)CC(C)(C)C(=O)O)C(C)(C)[C@@H]5CC[C@]43C)[C@@H]12	> 2000	–	140	141
C=C(C)[C@@H]1CC[C@]2(C(=O)N3CCN(C(=O)/C=C/c4cccc(OCOC)c4)CC3)CC[C@]3(C)[C@H](CC[C@@H]4[C@@]5(C)CC[C@H](OC(=O)CC(C)(C)C(=O)O)C(C)(C)[C@@H]5CC[C@]43C)[C@@H]12	> 2000	–	90	89.1
C=C(C)[C@@H]1CC[C@]2(C(=O)N3CCNCC3)CC[C@]3(C)[C@H](CC[C@@H]4[C@@]5(C)CC[C@H](Oc6ccc(O)c(O)c6)C(C)(C)[C@@H]5CC[C@]43C)[C@@H]12	> 2000	–	490	490
C=C(C)[C@@H]1CC[C@]2(C(=O)N3CCN(C(=O)/C=C/c4cccc(O)c4)CC3)CC[C@]3(C)[C@H](CC[C@@H]4[C@@]5(C)CC[C@H](OC(=O)CC(C)(C)C(=O)O)C(C)(C)[C@@H]5CC[C@]43C)[C@@H]12	> 2000	–	53	52.5
C=C(C)[C@@H]1CC[C@]2(C(=O)N3CCN(C(=O)/C=C/c4c[nH]c5ccccc45)CC3)CC[C@]3(C)[C@H](CC[C@@H]4[C@@]5(C)CC[C@H](OC(=O)CC(C)(C)C(=O)O)C(C)(C)[C@@H]5CC[C@]43C)[C@@H]12	> 2000	–	69	69.2
